Source: PubChem
Only some compounds are listed: those with a hit (about 0.83% of all), similar ones and a draw of the others.
CRFR2-BP ag: agonists of CRF-BP/CRF-R2 complex, primary screen, cell-based, HEK293, calcium dye fluorescence, uHTS | actives 0.46% (n = 350,000) | CRF-binding protein / CRF receptor 2 complex (human) | AID 588473, 2011 | activation, % at 13.2 µM | calcium dye fluorescence (FLIPR); percent of saturating CRF peptide response;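 active = activation of at least 50%, plus an integration ratio under a set limit after plate pattern correction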;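 also: plate controls were neutral control wells without compound for no effect and CRF at EC100 for full effect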
TRPML3 ag: human TRPML3 channel agonists, primary screen, cell-based, HEK293 TRPML3-YFP, Fluo-8 calcium fluorescence, 3 µM; activation, % at 3 µM; 100% = the carbachol control signal; actives 0.29% (n = 220,000); Mucolipin-3 (Homo sapiens), Q8TDD5;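 active = activation above its plate's cutoff, the mean activation of the plate's test wells plus 3 SD, cut at about 12% in these data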;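 also: 0% = DMSO only wells and 100% = carbachol wells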
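Material: HEK293 cells stably carrying human TRPML3-YFP; compound dosing: single dose, 3 µM final nominal compound, 0.3% DMSO final; incubation: 1-h 37 °C dye load, 5-s basal, 120-s post-compound reads; technique: Fluo-8 intracellular calcium fluorescence, excitation 470-495 nm, emission 515-575 nm; read-out basis: percent activation from peak-to-basal fluorescence ratio, scaled between DMSO and carbachol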
V1R ag counter: agonists of human V1a receptor, primary screen, counter-screen for OXTR agonist project, fluorescence, CHO-V1R cells. activation, % at 3 µM. Vasopressin V1a receptor (Homo sapiens), P37288. AID 2797, 2010. Fluo-8 calcium fluorescence, agonist mode; 0% DMSO, 100% 3 nM vasopressin. actives 0.25% (n = 320,000);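 active = activation above the mean activation of all tested compounds plus 3 SD, per screening run, cut at about 20% in these data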;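 also: signal is peak over basal fluorescence ratio across a 100 second FLIPR read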
OXTR ag: human OXTR agonists, primary screen, fluorescence, CHO-OTR cells, Fluo-8 calcium; Oxytocin receptor (Homo sapiens), P30559; Fluo-8 calcium fluorescence; normalized: DMSO 0%, oxytocin 100%; activation, % at 3 µM; actives 0.32% (n = 320,000); AID 2435, 2010;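 active = activation above the mean of all tested compounds plus 3 SD, cutoff set per screening run, cut at about 20% in these data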;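 also: peak over basal fluorescence ratio from a 100 s FLIPR kinetic read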
Target sequence (P30559 whole entry, looked up): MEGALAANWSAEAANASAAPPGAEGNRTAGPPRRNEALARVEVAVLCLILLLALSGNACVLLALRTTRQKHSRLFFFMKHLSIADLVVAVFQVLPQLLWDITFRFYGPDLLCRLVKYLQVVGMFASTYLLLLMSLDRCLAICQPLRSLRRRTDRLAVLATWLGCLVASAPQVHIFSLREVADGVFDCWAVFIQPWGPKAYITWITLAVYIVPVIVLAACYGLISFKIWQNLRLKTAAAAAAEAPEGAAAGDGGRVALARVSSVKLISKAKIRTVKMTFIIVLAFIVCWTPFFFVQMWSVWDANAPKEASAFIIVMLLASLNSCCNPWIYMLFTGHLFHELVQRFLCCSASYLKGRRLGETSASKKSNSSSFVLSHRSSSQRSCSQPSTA
OXTR potentiator: human OXTR potentiators, primary screen, fluorescence, CHO-OTR cells, Fluo-8 calcium; Fluo-8 calcium fluorescence, potentiator mode; 0% = oxytocin EC15, 100% = EC100; AID 2445, 2010; activation, % at 3 µM; Oxytocin receptor (Homo sapiens), P30559; actives 0.061% (n = 320,000);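 active = activation above that plate's cutoff, the mean activation of tested compounds plus 3 SD, cut at about 6.6% in these data, passing the limit was not always enough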;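 also: 100% uses oxytocin at 75 nM as the full agonist control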
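Assay system: CHO-OTR cells, human receptor / Also added: oxytocin at about EC15, sub-maximal agonist stimulus / Dosing: single dose, 3.0 µM nominal final compound concentration / Incubation: 6 min pre-incubation, 100 s read / Technique: Fluo-8 calcium dye fluorescence / Read-out: % activation vs EC15 and EC100 oxytocin / Benchmarks: EC15 oxytocin low, 75 nM oxytocin high / Replicates: singlicate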
zfTRPN1 agonist: zebrafish TRPN1 channel agonists, primary screen, cell-based, HEK293, calcium fluorescence | actives 0.18% (n = 220,000) | activation, % at 3 µM | HEK293 zebrafish TRPN1-YFP, Fluo-8 calcium fluorescence; 100% = response to 87 µM carbachol | AID 1424, 2008 | transient receptor potential cation channel N1 (TRPN1/NompC), Danio rerio;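 active = activation above its plate's cutoff, the mean activation of test wells on that plate plus 3 SD, cut at about 19% in these data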;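 also: 0% = DMSO alone and 100% = 87 µM carbachol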
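System: zebrafish TRPN1-YFP in HEK293 cells / Dosing: 3 µM single point / Timing: dye loading 1 h at 37 °C, then 30 min room temperature / Signal: Fluo-8 calcium fluorescence, excitation 470-495 nm, emission 515-575 nm / Read-out basis: percent activation from peak over basal fluorescence ratio, control-normalized / Control set: high carbachol 87 µM, low DMSO alone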
Active calls of the source: *; nt = no result shown.

SMILES | CRFR2-BP ag | TRPML3 ag | V1R ag counter | OXTR ag | OXTR potentiator | zfTRPN1 agonist
CCOC(=O)Nc1cc2c(c(N)n1)N=C(c1ccccc1)CN2 | 65* | nt | nt | nt | nt | nt
CC(Oc1ccc(Cl)cc1)C(=O)Nc1ccc(S(=O)(=O)N2CCOCC2)cc1 (configuration not stated) | 37 | nt | 28* | 30* | -16 | nt
O=C(NCC(c1ccco1)N1CCCC1)c1ccc(S(=O)(=O)Nc2ccc(F)cc2)cc1 (configuration not stated) | 23 | nt | 6 | 9 | -11 | nt
CCOC(=O)C1=CN(Cc2ccco2)S(=O)(=O)NC1c1ccc(Br)cc1F (configuration not stated) | -1 | nt | nt | nt | nt | nt
CCc1ccc(/C=N/NC(=O)c2nnn(-c3nonc3N)c2C(C)C)cc1 | 15 | nt | 47* | 55* | -6 | nt
CN(c1ccc(OCC(=O)OCC(=O)Nc2ccccc2)cc1)S(=O)(=O)c1cccs1 | 1 | 4 | 10 | 13 | -7 | 5
C1=C(c2ccc(-c3ccccc3)cc2)Nc2ncnn2C1c1ccco1 (configuration not stated) | 208* | 3 | nt | nt | nt | 4
O=c1[nH]c(=O)n(-c2ccccc2)c2c1C(C(F)(F)F)(C(F)(F)F)N=C(CCC1CCCCC1)N2 | 109* | 1 | 2 | 4 | -5 | 0
Cc1ccc(NC(=O)CCc2ccccc2)cc1S(=O)(=O)N1CCOCC1 | -3 | nt | 1 | 2 | -4 | nt
CC1(O)CC(c2ccc(Cl)cc2)=NN1C(=O)c1ccc([N+](=O)[O-])cc1 (configuration not stated) | 74* | 0 | -1 | 0 | -8 | 1
O=C(CCl)NC1(C(=O)O)CCCC1 | 7 | nt | nt | nt | nt | nt
COc1ccc(Nc2sc(C(=O)c3ccc(Cl)cc3)c(N)c2C(=O)Nc2ccccc2OC)cc1 | 31 | 11 | 40* | 47* | -26 | 12
Cc1cc(C(C)(C)C)c(O)c(C(C)(C)C)c1 | 0 | 1 | 2 | 0 | -5 | 0
O=C(NC(C(=O)N/N=C/c1c2ccccc2cc2ccccc12)c1n[nH]c(=O)c2ccccc12)c1ccccc1 (configuration not stated) | 0 | 0 | 0 | 0 | -8 | 0
O=[N+]([O-])c1ccc(O)c(/C=N/n2cnc3ccccc32)c1 | 35 | 1 | 14 | 21* | -14 | 2
COc1cc(NC(=O)COC(=O)Cn2cnc3c2c(=O)n(C)c(=O)n3C)cc(OC)c1 | 0 | nt | 0 | 0 | 4 | nt
CC1CCCCN1S(=O)(=O)c1ccccc1[N+](=O)[O-] (configuration not stated) | 0 | 6 | 0 | 0 | -1 | 0
Cc1ccc(C(=O)NC(=S)NNC(=O)c2cccc([N+](=O)[O-])c2)cc1 | 79* | nt | nt | nt | nt | nt
CCOc1ccccc1NC(=O)CCNC(=O)N1CC(=O)Nc2ccccc21 | -1 | nt | nt | nt | nt | nt
CCCN1Cc2cccc(C(=O)Nc3ccc(C)cc3)c2C1=O | 0 | 1 | 1 | -1 | -8 | 0
Cn1nc(C(=O)NNC(=O)CCc2ccccc2Cl)c2ccccc2c1=O | -1 | nt | -1 | -2 | -5 | nt
COC(=O)C1=NN(C(=O)c2cccc(Cl)c2)C(O)(C(C)(C)C)C1 (configuration not stated) | 89* | 0 | -1 | -1 | -1 | 2
CC(=O)c1cccc(NC(=S)NC(=O)Cc2ccc(Cl)cc2)c1 | 63* | nt | 21* | 26* | -25 | nt
Cc1onc(-c2ccccc2)c1C(=O)NNC(=S)NC(=O)c1ccc2c(c1)OCO2 | 86* | 23* | 53* | 27* | -19 | 23*
CCCCN(C)C1=CC2=CC(=C(C#N)C#N)CCC2CC1 (configuration not stated) | 494 | 225* | 873* | 771* | -23 | 239*
SMILES | CRFR2-BP ag | TRPML3 ag | V1R ag counter | OXTR ag | OXTR potentiator | zfTRPN1 agonist
CCOC(=O)C1CCN(Cc2nc(-c3ccc(OC)c(OC)c3)no2)CC1 | -1 | 0 | 0 | 0 | 0 | 0
O=[N+]([O-])c1ccc(-c2ccc(/C=N/Nc3nc(N4CCCC4)nc(N4CCCC4)n3)o2)cc1 | 129* | 1 | 0 | 2 | 0 | 2
CC(=O)C1=C(O)C(=O)N(c2cc(C(C)(C)C)on2)C1c1ccc(C(C)C)cc1 (configuration not stated) | 64* | 1 | -1 | 1 | -2 | 0
CCOC(=O)CC1C(=O)NCCN1c1nc2ccc(C)cn2c(=O)c1/C=C1\SC(=S)N(CC(C)C)C1=O (configuration not stated) | 189* | 5 | 13 | 18 | -9 | 32*
Cc1ccc(-c2c(C(=O)N/N=C/c3ccc(OC(C)C)cc3)nnn2-c2nonc2N)cc1 | 2 | nt | 37* | 30* | 3 | nt
O=C(NCCc1ccccc1)C1(S(=O)(=O)c2ccc(Cl)cc2)CC1 | 0 | nt | -1 | -2 | -8 | nt
COc1ccc(OC)c(NC(=O)COC(=O)[C@H](Cc2ccccc2)NC(=O)c2ccco2)c1 | -1 | nt | 2 | 2 | -6 | nt
CCOC(=O)/C(=C\C=C1/Sc2cc(OCC)c(OCC)cc2N1CC)C(C)=O | 322* | 46* | 92* | 148* | -12 | 74*
COc1ccccc1CC(=O)N1CCC(CCC(=O)NC2CC2)CC1 | 1 | nt | -1 | 0 | -8 | nt
O=C(c1ccc(Cl)cc1)c1cccc(O)c1 | -5 | nt | nt | nt | nt | nt
Cc1cc(C)nc(/N=C(\N)Nc2ccc(SC(F)F)cc2)n1 | 25 | 17* | 28* | 32* | -10 | 36*
O=C(O)c1cccc(N2C(=O)c3cccc4c(Cl)ccc(c34)C2=O)c1 | 0 | 1 | 0 | 1 | -13 | 1
NC(=S)NNC(=O)C12CC3CC(CC(C3)C1)C2 | 125* | 3 | 23* | 34* | -17 | 29*
CC(=O)c1ccc2c(c1)c(C#N)c1ccccc1[n+]2[O-] | 101* | nt | nt | nt | nt | nt
COc1cc2sc3cc(NCCCN4CCOCC4)ccc3c(=O)c2cc1OC | -6 | nt | -1 | 0 | 0 | nt
Cn1c(=O)c2c(ncn2CC(=O)OCC(=O)NCc2ccc(F)cc2)n(C)c1=O | -1 | nt | nt | nt | nt | nt
